Test results published in ChEMBL document CHEMBL4480463, “Quassinoids from Picrasma quassioides and Their Neuroprotective Effects” (2019).
Activity calls are given as the source filed them. The rule behind the calls is not given here.

How the values were obtained:
SH-SY5Y [1] = test: Neuroprotective activity against H2O2-induced cytotoxicity in human SH-SY5Y cells at 25 to 100 uM preincubated for 1 hr followed by H2O2-stimulation and measured after 4 hrs by MTT assay; format: functional, cell-based
Procedure, shortened: (§1)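 SH-SY5Y cells preincubated with compound (25, 50 or 100 μM) for 1 h, then exposed to 300 μM H2O2 for 4 h. Viability read by MTT assay. Trolox served as positive control.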

SH-SY5Y [2] = test: Inhibition of H2O2-induced apoptosis in human SH-SY5Y cells assessed as necrotic cells at 25 uM preincubated for 1 hr followed by H2O2-stimulation and measured after 4 hrs by Annexin V-FITC/propidium iodide staining-based flow cytometric analysis (reference value: 22.2%); format: functional; parameters: scale not given: the % may be the effect or the level left
SH-SY5Y [3] = test: Inhibition of H2O2-induced apoptosis in human SH-SY5Y cells assessed as viable cells at 25 uM preincubated for 1 hr followed by H2O2-stimulation and measured after 4 hrs by Annexin V-FITC/propidium iodide staining-based flow cytometric analysis (reference value: 50.7%); format: functional; conditions: read-out: Activity
SH-SY5Y [4] = test: Neuroprotective activity against H2O2-induced cytotoxicity in human SH-SY5Y cells at 25 uM preincubated for 1 hr followed by H2O2-stimulation and measured after 4 hrs by MTT assay; format: functional, cell-based; procedure, shortened: as §1
SH-SY5Y [5] = test: Inhibition of H2O2-induced apoptosis in human SH-SY5Y cells assessed as early apoptotic cells at 25 uM preincubated for 1 hr followed by H2O2-stimulation and measured after 4 hrs by Annexin V-FITC/propidium iodide staining-based flow cytometric analysis (reference value: 2.25%); format: functional; parameters: scale not given: the % may be the effect or the level left
SH-SY5Y [6] = test: Inhibition of H2O2-induced apoptosis in human SH-SY5Y cells assessed as decrease in caspase-3 activity at 25 uM; format: functional, cell-based
Procedure, shortened: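 SH-SY5Y cells exposed to H2O2 with or without test compound; caspase-3 activity in the cells quantified with a commercial caspase-3 activity assay kit; data given as means ± SDs.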

SH-SY5Y [7] = test: Inhibition of H2O2-induced apoptosis in human SH-SY5Y cells assessed as late apoptotic cells at 25 uM preincubated for 1 hr followed by H2O2-stimulation and measured after 4 hrs by Annexin V-FITC/propidium iodide staining-based flow cytometric analysis (reference value: 24.9%); format: functional; parameters: scale not given: the % may be the effect or the level left

With `COC1=C[C@@H](C)[C@@H]2C[C@H]3O[C@@H](O[C@@H]4O[C@H](CO)[C@@H](O)[C@H](O)[C@H]4O)C[C@@H]4[C@@]3(C)[C@H]([C@H](O)C(=O)[C@@]4(C)OC(C)=O)[C@@]2(C)C1=O` the Activity (SH-SY5Y [1]) was “inactive”.
With `COC1=C[C@@H](C)[C@@H]2C[C@H]3O[C@@H](O[C@@H]4O[C@H](CO)[C@@H](O)[C@H](O)[C@H]4O)C[C@@H]4[C@@]3(C)[C@H]([C@H](O)C(=O)[C@@]4(C)O)[C@@]2(C)C1=O` the Activity (SH-SY5Y [1]) was “inactive”.
With `COC1=C[C@@H](C)[C@@H]2C[C@H]3OC(=O)C[C@H]4[C@@H](C)[C@@H](O)C(=O)[C@H]([C@@]2(C)C1=O)[C@@]34C` the Activity (SH-SY5Y [1]) was “inactive”.
For `COC1=C[C@@H](C)[C@@H]2C[C@H]3O[C@@H](O[C@@H]4O[C@H](CO)[C@@H](O)[C@H](O)[C@H]4O)C[C@H]4[C@@H](C)[C@H](OC)[C@@H](O)[C@H]([C@@]2(C)C1=O)[C@@]34C`, the Activity (SH-SY5Y [1]) was “Active”.
With `COC1=C[C@@H](C)[C@@H]2C[C@H]3OC(=O)C[C@@]4(O)[C@@H](C)[C@H](OC)[C@@H](O)[C@H]([C@@]2(C)C1=O)[C@@]34C` the Activity (SH-SY5Y [1]) was “Active”.
For `COC1=C[C@@H](C)[C@@H]2C[C@H]3OC(=O)C[C@H]4[C@](C)(O)[C@@H]5OCO[C@H]5[C@H]([C@@]2(C)C1=O)[C@@]34C`, the Activity (SH-SY5Y [1]) was “Active”.
With `COC1=C[C@@H](C)[C@@H]2C[C@H]3O[C@@H](O[C@@H]4O[C@H](CO)[C@@H](O)[C@H](O)[C@H]4O)C[C@H]4[C@](C)(O)[C@H](OC)[C@@H](O)[C@H]([C@@]2(C)C1=O)[C@@]34C` the Activity (SH-SY5Y [1]) was “Active”.
With `COC1=C[C@@H](C)[C@@H]2C[C@H]3OC(=O)C[C@H]4[C@@H](C)[C@H](O)C(=O)[C@H]([C@@]2(C)C1=O)[C@@]34C` the Activity (SH-SY5Y [1]) was “inactive”.
`COC1=C[C@@H](C)[C@@H]2C[C@H]3OC(=O)C[C@H]4[C@@H](C)[C@@H]5OCO[C@H]5[C@H]([C@@]2(C)C1=O)[C@@]34C` was tested, and the Activity (SH-SY5Y [1]) was “Active”.
In the case of `COC1=C[C@@H](C)[C@@H]2C[C@H]3OC(=O)C[C@H]4[C@@H](C)[C@H](OC)[C@@H](OC(=O)c5cc(OC)c6c(c5)OCO6)[C@H]([C@@]2(C)C1=O)[C@@]34C`, the Activity (SH-SY5Y [2]) is reported as 7.89%, the viability at 25 µM (SH-SY5Y [3]) is reported as 79.8% and the Activity (SH-SY5Y [4]) is reported as “Active”. The Activity (SH-SY5Y [5]) was 2.2%, the Activity (SH-SY5Y [6]) was “Active” and the Activity (SH-SY5Y [7]) was 10.1%.
For `COC1=C[C@@H](C)[C@@H]2C[C@H]3OC(=O)C=C4C(C)=C(OC)C(=O)[C@@H]([C@]43C)[C@@]2(C)C1=O`, the Activity (SH-SY5Y [1]) was “Active”.
In the case of `COC1=C[C@@H](C)[C@@H]2C[C@H]3OC(=O)C[C@H]4[C@](C)(O)[C@@H](O)C(=O)[C@H]([C@@]2(C)C1=O)[C@@]34C`, the Activity (SH-SY5Y [1]) is reported as “inactive”.
For `COC1=C[C@@H](C)[C@@H]2C[C@H]3OC(=O)C[C@H]4[C@](C)(O)[C@H](OC)[C@@H](O)[C@H]([C@@]2(C)C1=O)[C@@]34C`, the Activity (SH-SY5Y [1]) was “Active”.
With `COC1=C[C@@H](C)[C@@H]2C[C@H]3O[C@@H](O[C@@H]4O[C@H](CO)[C@@H](O)[C@H](O)[C@H]4O)C[C@H]4C(C)=C(OC)C(=O)[C@H]([C@@]2(C)C1=O)[C@@]34C` [PICRASINOSIDE B] the Activity (SH-SY5Y [2]) was 7.43%, the viability at 25 µM (SH-SY5Y [3]) was 82.2% and the Activity (SH-SY5Y [4]) was “Active”. The Activity (SH-SY5Y [5]) was 1.86%, the Activity (SH-SY5Y [6]) was “Active” and the Activity (SH-SY5Y [7]) was 8.55%.
With `COC1=C[C@@H](C)[C@@H]2C[C@H]3OC(=O)C[C@H]4C(C)=C(OC)C(=O)[C@H]([C@@]2(C)C1=O)[C@@]34C` [QUASSIN] the Activity (SH-SY5Y [2]) was 10.7%, the viability at 25 µM (SH-SY5Y [3]) was 73.1% and the Activity (SH-SY5Y [4]) was “Active”. It also gave an Activity (SH-SY5Y [5]) of 2.45% and an Activity (SH-SY5Y [7]) of 13.7%.
With `COC1=C(C)[C@@H]2CC(=O)O[C@@H]3C[C@H]4[C@H](C)C[C@H](O)C(=O)[C@]4(C)[C@@H](C1=O)[C@@]32C` the Activity (SH-SY5Y [1]) was “Active”.
For `COC1=C[C@@H](C)[C@@H]2C[C@H]3OC(=O)C=C4[C@@H](C)[C@@H]5OCO[C@H]5[C@@H]([C@]43C)[C@@]2(C)C1=O`, the Activity (SH-SY5Y [1]) was “inactive”.
In the case of `COC1=C[C@@H](C)[C@@H]2C[C@H]3OC(=O)C[C@@]4(O)C(C)=C(OC)C(=O)[C@H]([C@@]2(C)C1=O)[C@@]34C`, the Activity (SH-SY5Y [2]) is reported as 11.3%, the viability at 25 µM (SH-SY5Y [3]) is reported as 72.1% and the Activity (SH-SY5Y [4]) is reported as “Active”. For the same compound, the Activity (SH-SY5Y [5]) was 3.18% and the Activity (SH-SY5Y [7]) was 13.4%.
With `COC1=C[C@@H](C)[C@@H]2C[C@H]3OC(=O)C[C@H]4C(CO)=C(OC)C(=O)[C@H]([C@@]2(C)C1=O)[C@@]34C` the Activity (SH-SY5Y [2]) was 7.31%, the viability at 25 µM (SH-SY5Y [3]) was 76.8% and the Activity (SH-SY5Y [4]) was “Active”. For the same compound, the Activity (SH-SY5Y [5]) was 2.96% and the Activity (SH-SY5Y [7]) was 13%.
